Measurements taken from ChEMBL document CHEMBL1212739, “Clindamycin-induced CovS-mediated regulation of the production of virulent exoproteins streptolysin O, NAD glycohydrolase, and streptokinase in Streptococcus pyogenes” (2010).
Calls of active or inactive are those of the source.

Key:
Streptococcus pyogenes [1] = assay: Antibacterial activity against Streptococcus pyogenes D2TY; assay type: functional
Method in brief: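 MICs of clindamycin hydrochloride determined for S. pyogenes M1 strain D2TY (STSS clinical isolate) by broth microdilution and by Etest, following CLSI guidelines. Bacteria grown at 37°C without agitation in brain heart infusion broth with 0.3% yeast extract. Resistance breakpoint taken as MIC above 1 μg/ml.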

Streptococcus pyogenes [2] = assay: Induction of slo mRNA expression in drug-resistant Streptococcus pyogenes D2TY at 1 ug/ml by Northern blot analysis; assay type: functional, organism-based
Method in brief: (§1)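 Cells grown static at 37°C in 5 ml BHI-YE, with 1 μg/ml CLI or none added at inoculation, and harvested at OD660 ≈0.8 (late log). Total RNA was DNase-treated. About 1 μg was run on 1% agarose with 1.1 M formaldehyde and blotted to nylon. Probes were 32P-labeled nga, slo, ska, covS or covR DNA, quantified by autoradiography/bioimaging. Triplicate assays from at least two independent cultures.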

Streptococcus pyogenes [3] = assay: Induction of nga mRNA expression in drug-resistant Streptococcus pyogenes D2TY at 1 ug/ml by Northern blot analysis; assay type: functional, organism-based; method in brief: as §1
Streptococcus pyogenes [4] = assay: Induction of ska mRNA expression in drug-resistant Streptococcus pyogenes D2TY at 1 ug/ml by Northern blot analysis; assay type: functional, organism-based; method in brief: as §1
Streptococcus pyogenes [5] = assay: Induction of Slo protein production in drug-resistant Streptococcus pyogenes D2TY at 1 ug/ml by Western blot analysis; assay type: functional, organism-based
Method in brief: (§2)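 Strain D2TY or its covS knockout, grown from −80°C stock at 37°C without agitation in 5 ml BHI-YE (0.3% yeast extract) containing protease inhibitor E-64, with or without 1 μg/ml CLI. Supernatant proteins run on SDS-PAGE and blotted to PVDF. Rabbit anti-Slo, anti-Nga or anti-Ska (1:2,000) applied for 16 h at room temperature. HRP goat anti-rabbit IgG (1:2,000) used as secondary. Triplicate assays from at least two independent cultures.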

Streptococcus pyogenes [6] = assay: Induction of Nga protein production in drug-resistant Streptococcus pyogenes D2TY at 1 ug/ml by Western blot analysis; assay type: functional, organism-based; method in brief: as §2
Streptococcus pyogenes [7] = assay: Induction of Ska protein production in drug-resistant Streptococcus pyogenes D2TY at 1 ug/ml by Western blot analysis; assay type: functional, organism-based; method in brief: as §2
Streptococcus pyogenes [8] = assay: Induction of covS mRNA expression in drug-resistant Streptococcus pyogenes D2TY in BHI-YE supplemented medium at 1 ug/ml by Northern blot analysis; assay type: functional, organism-based; method in brief: as §1
Streptococcus pyogenes [9] = assay: Induction of covS mRNA expression in drug-resistant Streptococcus pyogenes D2TY delta covS mutant at 1 ug/ml by Northern blot analysis; assay type: functional, organism-based; method in brief: as §1
Streptococcus pyogenes [10] = assay: Induction of covR mRNA expression in drug-resistant Streptococcus pyogenes D2TY delta covS mutant at 1 ug/ml by Northern blot analysis; assay type: functional, organism-based; method in brief: as §1
Streptococcus pyogenes [11] = assay: Induction of two-component sensor kinase CovS expression in drug-resistant Streptococcus pyogenes D2TY delta covS mutant at 1 ug/ml by Northern blot analysis; assay type: functional, organism-based; method in brief: as §1
Streptococcus pyogenes [12] = assay: Decrease in slo mRNA expression in drug-resistant Streptococcus pyogenes D2TY isogenic delta covS mutant in BHI-YE supplemented medium at 1 ug/ml by Northern blot analysis; assay type: functional, organism-based; method in brief: as §1
Streptococcus pyogenes [13] = assay: Decrease in nga mRNA expression in drug-resistant Streptococcus pyogenes D2TY isogenic delta covS mutant in BHI-YE supplemented medium at 1 ug/ml by Northern blot analysis; assay type: functional, organism-based; method in brief: as §1
Streptococcus pyogenes [14] = assay: Decrease in ska mRNA expression in drug-resistant Streptococcus pyogenes D2TY isogenic delta covS mutant in BHI-YE supplemented medium at 1 ug/ml by Northern blot analysis; assay type: functional, organism-based; method in brief: as §1
Streptococcus pyogenes [15] = assay: Decrease in Slo protein production in drug-resistant Streptococcus pyogenes D2TY isogenic delta covS mutant in BHI-YE supplemented medium at 1 ug/ml by Western blot analysis; assay type: functional, organism-based; method in brief: as §2
Streptococcus pyogenes [16] = assay: Decrease in Nga protein production in drug-resistant Streptococcus pyogenes D2TY isogenic delta covS mutant in BHI-YE supplemented medium at 1 ug/ml by Western blot analysis; assay type: functional, organism-based; method in brief: as §2
Streptococcus pyogenes [17] = assay: Decrease in Ska protein production in drug-resistant Streptococcus pyogenes D2TY isogenic delta covS mutant in BHI-YE supplemented medium at 1 ug/ml by Western blot analysis; assay type: functional, organism-based; method in brief: as §2

CCC[C@@H]1C[C@@H](C(=O)N[C@@H]([C@H]2O[C@H](SC)[C@H](O)[C@@H](O)[C@H]2O)[C@H](C)Cl)N(C)C1.Cl [CLINDAMYCIN HYDROCHLORIDE]
inactive: Activity (Streptococcus pyogenes [9]) | Activity (Streptococcus pyogenes [10]) | Activity (Streptococcus pyogenes [11])
active: Activity (Streptococcus pyogenes [2]) | Activity (Streptococcus pyogenes [3]) | Activity (Streptococcus pyogenes [4]) | Activity (Streptococcus pyogenes [5]) | Activity (Streptococcus pyogenes [6]) | Activity (Streptococcus pyogenes [7]) | Activity (Streptococcus pyogenes [8]) | Activity (Streptococcus pyogenes [12]) | Activity (Streptococcus pyogenes [13]) | Activity (Streptococcus pyogenes [14]) | Activity (Streptococcus pyogenes [15]) | Activity (Streptococcus pyogenes [16]) | Activity (Streptococcus pyogenes [17])
256 µg/mL: MIC (Streptococcus pyogenes [1])
